Reference: ChEMBL document CHEMBL4190208, “Design, synthesis and characterization of novel quinacrine analogs that preferentially kill cancer over non-cancer cells through the down-regulation of Bcl-2 and up-regulation of Bax and Bad” (Eur J Med Chem, 2017)
Activity calls are given as the source filed them. The rule behind the calls is not given here.

Columns and labels:
[1] = system: MDA-MB-468; assay: Cytotoxicity against human MDA-MB-468 cells assessed as growth inhibition after 48 hrs by SRB assay; assay type: functional, cell-based; conditions: MDA-MB-468, 48 h
How it was run: (§1)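 Cells seeded at 5000–10,000 per well and exposed continuously for 48 h to seven concentrations ([…]). DMSO stocks were diluted in medium, final DMSO ≤0.1%, and matched DMSO medium served as the negative control. Viable cell mass was read by SRB. IC50 is the concentration giving 50% growth decrease versus control. Values are the mean of triplicates from at least two independent experiments.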

[2] = system: MDA-MB-231; assay: Cytotoxicity against human MDA-MB-231 cells assessed as growth inhibition after 48 hrs by SRB assay; assay type: functional, cell-based; conditions: MDA-MB-231, 48 h; how it was run: as §1
[3] = system: MCF7; assay: Cytotoxicity against human MCF7 cells assessed as growth inhibition after 48 hrs by SRB assay; assay type: functional, cell-based; conditions: MCF7, 48 h; how it was run: as §1
[4] = system: 184B5; assay: Cytotoxicity against human 184B5 cells assessed as growth inhibition after 48 hrs by SRB assay; assay type: cell-based; conditions: 184B5, 48 h; how it was run: as §1
[5] = system: MCF-10A; assay: Cytotoxicity against human MCF10A cells assessed as growth inhibition after 48 hrs by SRB assay; assay type: cell-based; how it was run: as §1
[6] = Selectivity index, ratio of IC50 for human MCF10A cells to IC50 for human MDA-MB-231 cells; assay type: toxicity; conditions: MCF10A cells versus MDA-MB-231 cells, read-out: Ratio IC50
[7] = Selectivity index, ratio of IC50 for human MCF10A cells to IC50 for human MCF7 cells; assay type: toxicity; conditions: MCF10A cells versus MCF7 cells, read-out: Ratio IC50
[8] = system: MDA-MB-468; assay: Anticlonogenic activity against human MDA-MB-468 cells at 3.5 uM after 12 days; assay type: functional, cell-based
[9] = system: MCF7; assay: Anticlonogenic activity against human MCF7 cells at 3.5 uM after 12 days; assay type: functional, cell-based
[10] = system: HeLa; assay: Anticlonogenic activity against human HeLa cells at 3.5 uM after 12 days; assay type: functional, cell-based
[11] = system: MDA-MB-231; assay: Cell cycle arrest in human MDA-MB-231 cells assessed as accumulation at sub-G1 phase at 6 uM after 48 hrs by flow cytometric method; assay type: functional, cell-based
[12] = system: 184B5; assay: Cell cycle arrest in human 184B5 cells assessed as accumulation at sub-G1 phase at 6 uM after 48 hrs by flow cytometric method; assay type: ADME, cell-based; conditions: 184b5, 48 h
[13] = system: MDA-MB-231; assay: Induction of apoptosis in human MDA-MB-231 cells assessed as change in cell morphology at 6 uM after 24 hrs by acridine orange/ethidium bromide staining-based confocal microscopic method; assay type: functional
[14] = system: MDA-MB-231; assay: Induction of apoptosis in human MDA-MB-231 cells assessed as increase in PARP cleavage at 6 uM after 24 hrs by Western blot method; assay type: functional, cell-based
[15] = system: MDA-MB-231; assay: Induction of apoptosis in human MDA-MB-231 cells at 6 uM after 24 hrs by TUNEL assay; assay type: functional, cell-based
[16] = system: MCF7; assay: Induction of apoptosis in human MCF7 cells at 6 uM after 24 hrs by TUNEL assay; assay type: functional, cell-based
[17] = system: MDA-MB-231; assay: Induction of apoptosis in human MDA-MB-231 cells assessed as downregulation of Bcl-2 expression at 6 uM after 24 to 72 hrs by Western blot method; assay type: functional, cell-based
[18] = system: MDA-MB-231; assay: Induction of apoptosis in human MDA-MB-231 cells assessed as upregulation of Bad expression at 6 uM after 24 to 72 hrs by Western blot method; assay type: functional, cell-based
[19] = system: MDA-MB-231; assay: Induction of apoptosis in human MDA-MB-231 cells assessed as upregulation of Bax expression at 6 uM after 24 to 72 hrs by Western blot method; assay type: functional, cell-based
[20] = system: MDA-MB-231; assay: Induction of apoptosis in human MDA-MB-231 cells assessed as increase in cytochrome c levels in mitochondria at 6 uM after 24 to 72 hrs by Western blot method; assay type: functional, cell-based
[21] = system: MDA-MB-231; assay: Effect on Bcl-XL levels in human MDA-MB-231 cells at 6 uM after 24 to 72 hrs by Western blot method; assay type: functional, cell-based
[22] = system: MCF7; assay: Induction of apoptosis in human MCF7 cells assessed as upregulation of Bad expression at 4 to 6 uM after 48 hrs by Western blot method; assay type: functional, cell-based

SMILES	IC50 [1] [µM]	IC50 [2] [µM]	IC50 [3] [µM]	IC50 [4] [µM]	also measured
COc1ccc2nc3cc(Cl)ccc3c(NCCCN3C(=O)CSC3c3ccccc3)c2c1 (stereo not given)	2.54	3.55	3.23	8.06	–
COc1ccc2nc3cc(Cl)ccc3c(NCCCN3C(=O)CSC3c3c(F)cccc3Cl)c2c1 (stereo not given)	3.96	2.12	3.04	8.07	–
COc1ccc2nc3cc(Cl)ccc3c(NCCCN3C(=O)CSC3c3ccc([N+](=O)[O-])cc3)c2c1 (stereo not given)	4.87	3.86	4.36	17.8	–
COc1ccc2nc3cc(Cl)ccc3c(NCCCN3C(=O)CSC3c3ccc(F)cc3)c2c1 (stereo not given)	4.26	1.89	3.07	12.1	–
COc1ccc2nc3cc(Cl)ccc3c(NCCCN3C(=O)CSC3c3ccc(Cl)cc3Cl)c2c1 (stereo not given)	4.15	4.05	4.1	7.22	–
COc1ccc2nc3cc(Cl)ccc3c(NCCCN3C(=O)CSC3c3ccccc3Cl)c2c1 (stereo not given)	3.89	3.85	3.87	13.2	–
COc1ccc2nc3cc(Cl)ccc3c(NCCCN3C(=O)CSC3c3ccnc4ccccc34)c2c1 (stereo not given)	6.64	3.7	6.55	13.1	–
COc1ccc2nc3cc(Cl)ccc3c(NCCCN3C(=O)CSC3c3ccncc3)c2c1 (stereo not given)	5.1	1.11	2.27	16.8	–
COc1ccc2nc3cc(Cl)ccc3c(NCCCN3C(=O)CSC3c3ccc(F)cc3F)c2c1 (stereo not given)	4.15	1.8	2.97	4.14	–
COc1ccc2nc3cc(Cl)ccc3c(NCCCN3C(=O)CSC3c3ccc(Cl)cc3)c2c1 (stereo not given)	4.19	3.73	3.96	4.58	–
COc1ccc2nc3cc(Cl)ccc3c(NCCCN3C(=O)CSC3c3ccccc3[N+](=O)[O-])c2c1 (stereo not given)	3.2	4.16	3.68	30.2	–
COc1ccc2nc3cc(Cl)ccc3c(NCCCN3C(=O)CSC3c3cccs3)c2c1 (stereo not given)	4.61	6.76	3.31	18	–
COc1ccc2nc3cc(Cl)ccc3c(NCCCN3C(=O)CSC3c3ccc[nH]3)c2c1 (stereo not given)	4.52	6.4	10.6	18.4	–
COc1ccc2nc3cc(Cl)ccc3c(NCCCN3C(=O)CSC3c3c(Cl)cccc3Cl)c2c1 (stereo not given)	4.04	3.98	4.01	28.3	–
COc1ccc2nc3cc(Cl)ccc3c(NCCCN3C(=O)CSC3c3ccccc3Br)c2c1 (stereo not given)	4.38	3.63	4	21.6	–
COc1ccc2nc3cc(Cl)ccc3c(NCCCN3C(=O)CSC3c3ccco3)c2c1 (stereo not given)	5.58	1.97	4.78	13.4	–
COc1ccc2nc3cc(Cl)ccc3c(NCCCN3C(=O)CSC3c3c(F)cccc3F)c2c1 (stereo not given)	2.4	1.92	1.24	16.2	IC50 [5]: 18.2 µM; selectivity ratio [6]: 7.6; selectivity ratio [7]: 14.7; Activity [8]: Active; Activity [9]: Active; Activity [10]: Active; Activity [11]: Active; Activity [12]: Non-Toxic; Activity [13]: Active; Activity [14]: Active; Activity [15]: Active; Activity [16]: Active; Activity [17]: Active; Activity [18]: Active; Activity [19]: Active; Activity [20]: Active; Activity [21]: inactive; Activity [22]: Active
COc1ccc2nc3cc(Cl)ccc3c(NCCCN3C(=O)CSC3c3ccc(N(c4ccccc4)c4ccccc4)cc3)c2c1 (stereo not given)	14.4	17.6	10.4	17.8	–
COc1ccc2nc3cc(Cl)ccc3c(NCCCN3C(=O)CSC3c3ccc(Br)cc3)c2c1 (stereo not given)	3.68	3.74	3.71	4.88	–
COc1ccc2nc3cc(Cl)ccc3c(NCCCN3C(=O)CSC3C3CCCCC3)c2c1 (stereo not given)	3.75	3.86	3.81	3.14	–
COc1ccc2nc3cc(Cl)ccc3c(NCCCN3C(=O)CSC3c3ccc(N(C)C)cc3)c2c1 (stereo not given)	3.32	4.25	3.78	16.4	–
COc1ccc2nc3cc(Cl)ccc3c(NCCCN3C(=O)CSC3c3ccc(C)cc3)c2c1 (stereo not given)	3.59	2.93	3.26	7.98	–
COc1ccc2nc3cc(Cl)ccc3c(NCCCN3C(=O)CSC3c3ccccc3F)c2c1 (stereo not given)	3.91	1.95	2.93	8.16	–
